{"source": "paper PMC4111403", "about": "(Journal of Medicinal Chemistry, 2014)", "key": {"[1]": {"system": "acetylated α-tubulin (AcTub) in QBI293 cells", "experiment": "QBI293 cell AcTub", "type": "cell-based", "conditions": "for activity in AcTub assay: 1 μM; for increase of cellular AcTub (words, Figure 2): compared with 1", "procedure,_shortened": "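QBI293 cells are an HEK293 derivative. Tubulin acetylation, which occurs on polymerized tubulin, serves as the cellular read-out of MT stabilization. Test compounds were run at 0.1 or 1 μM. AcTub was expressed relative to vehicle-treated cells and to a 0.1 μM reference MT-stabilizer positive control. Significance was assessed by two-tailed t-test.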"}, "[2]": {"system": "AcTub levels in brain homogenates", "conditions": "single ip injection 1–6 mg/kg, mice ref 4; cited from earlier work"}, "[3]": {"system": "acetylated α-tubulin (AcTub) in QBI293 cells", "conditions": "50–500 nM concentrations ref 8; cited from earlier work"}, "[4]": {"system": "Pgp transporter", "conditions": "cited from earlier work"}, "[5]": {"experiment": "Brain and plasma compound concentration 1 h after ip injection", "type": "in vivo, CD1 mice", "conditions": "1 h after ip injection of 5 mg/kg, mouse", "procedure,_shortened": "(§1)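 Dosing in 2-month-old CD1 mice (20 g average). Brain hemispheres homogenized by sonication in 10 mM ammonium acetate pH 5.7 (1:2 w/v); plasma from EDTA blood centrifuged 4500g, 10 min, 4 °C. Samples precipitated with acetonitrile, spun 15 000g, then analysed by UPLC–MS/MS with positive ESI and MRM. Quantified against brain- and plasma-matrix standard curves spanning 0.005–5 μM.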"}, "[6]": {"system": "tau transgenic (Tg) mice", "conditions": "tau Tg mice with brain stem and spinal cord tau pathology ref 5; cited from earlier work"}, "[7]": {"target": "human Pgp (Homo sapiens, UniProt P08183)", "sequence (P08183 whole entry)": "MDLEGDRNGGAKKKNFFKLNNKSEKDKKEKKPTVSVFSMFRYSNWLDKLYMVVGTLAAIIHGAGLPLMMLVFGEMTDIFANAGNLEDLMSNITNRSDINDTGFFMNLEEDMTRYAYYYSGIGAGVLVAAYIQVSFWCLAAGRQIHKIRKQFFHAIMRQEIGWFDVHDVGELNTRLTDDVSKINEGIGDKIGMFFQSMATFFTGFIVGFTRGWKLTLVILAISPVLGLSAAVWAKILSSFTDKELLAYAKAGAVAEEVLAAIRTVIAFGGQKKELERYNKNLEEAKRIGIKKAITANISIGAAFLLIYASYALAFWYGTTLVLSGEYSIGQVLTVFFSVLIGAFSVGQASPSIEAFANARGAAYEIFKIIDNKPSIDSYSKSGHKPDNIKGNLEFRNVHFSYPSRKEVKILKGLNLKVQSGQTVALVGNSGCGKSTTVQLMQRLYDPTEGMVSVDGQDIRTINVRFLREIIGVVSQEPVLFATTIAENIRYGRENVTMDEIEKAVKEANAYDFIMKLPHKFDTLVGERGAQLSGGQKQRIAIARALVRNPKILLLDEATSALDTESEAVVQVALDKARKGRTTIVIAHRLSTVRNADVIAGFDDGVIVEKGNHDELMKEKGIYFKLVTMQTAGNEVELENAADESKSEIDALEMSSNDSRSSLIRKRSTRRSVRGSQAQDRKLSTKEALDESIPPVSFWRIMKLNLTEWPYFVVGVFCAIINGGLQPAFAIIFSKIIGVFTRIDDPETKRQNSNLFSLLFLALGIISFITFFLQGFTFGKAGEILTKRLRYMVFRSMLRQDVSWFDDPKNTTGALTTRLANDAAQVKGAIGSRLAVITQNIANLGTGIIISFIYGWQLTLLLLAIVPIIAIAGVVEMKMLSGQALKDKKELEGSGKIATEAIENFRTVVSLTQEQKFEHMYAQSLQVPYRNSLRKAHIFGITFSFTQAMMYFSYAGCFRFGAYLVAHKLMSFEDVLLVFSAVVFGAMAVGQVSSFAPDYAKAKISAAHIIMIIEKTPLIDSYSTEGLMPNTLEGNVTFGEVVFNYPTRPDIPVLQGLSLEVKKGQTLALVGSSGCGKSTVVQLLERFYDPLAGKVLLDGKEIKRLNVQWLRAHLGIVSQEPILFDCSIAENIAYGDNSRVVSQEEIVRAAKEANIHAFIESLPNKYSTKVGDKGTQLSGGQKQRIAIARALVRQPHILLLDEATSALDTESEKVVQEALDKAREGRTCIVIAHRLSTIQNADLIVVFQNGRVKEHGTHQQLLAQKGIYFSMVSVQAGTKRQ", "experiment": "Pgp-interaction assay", "type": "cell-based", "conditions": "NCI/ADR-RES cells"}, "[8]": {"system": "β-tubulin", "conditions": "β-tubulin ref 28; cited from earlier work"}, "[9]": {"experiment": "16 h brain and plasma PK study after ip dosing", "type": "in vivo, CD1 mice", "conditions": "for brain penetration / BBB permeability: mouse, ip dosing; for half-life: CD1, mouse, ip, 5 mg/kg", "procedure,_shortened": "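2-month-old CD1 mice (20 g average). Plasma from EDTA-collected blood spun 4500g, 10 min, 4 °C; brain hemispheres sonicated in 10 mM ammonium acetate pH 5.7 (1:2 w/v). Acetonitrile-precipitated supernatants quantified by LC–MS/MS (positive ESI, MRM) against spiked-matrix standards 0.005–5 μM.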"}, "[10]": {"system": "Pgp-expressing cancer cell lines", "conditions": "cited from earlier work"}, "[11]": {"system": "QBI293 cells", "experiment": "AcTub immunofluorescence of QBI293 cells", "type": "cell-based", "conditions": "4 h incubation; 2 at 100 nM, colchicine at 1 μM"}, "[12]": {"system": "AcTub levels in brain homogenates", "experiment": "Brain pharmacodynamic effect: AcTub levels in brain homogenates", "type": "in vivo, WT mice", "conditions": "1 mg/kg daily ip for 4 or 6 days, n = 3"}, "[13]": {"experiment": "Brain and plasma levels 2 h after oral administration", "type": "in vivo, mice", "conditions": "2 h after oral administration of 10 mg/kg", "procedure,_shortened": "as §1"}, "[14]": {"experiment": "Unbound fraction in brain homogenate by equilibrium dialysis", "type": "in vitro ADME", "conditions": "ratio of brain Fu values"}}, "data": [{"compound": "Cc1nnc(Cl)c(-c2c(F)cc(F)cc2F)c1-c1ccc(Cl)s1", "note": "[Compound 7, 3-Chloro-5-(5-chlorothiophen-2-yl)-6-methyl-4-(2,4,6-trifluorophenyl)pyridazine, reference compound]", "values": [{"measurement": "activity in AcTub assay", "setting": "[1]", "value": "essentially inactive"}]}, {"compound": "C/C1=C/C[C@@H](/C(C)=C/c2csc(C)n2)OC(=O)C[C@H](O)C(C)(C)C(=O)[C@H](C)[C@@H](O)[C@@H](C)CCC1", "note": "[Compound 1, epothilone D]", "values": [{"measurement": "elevation in AcTub levels in brain homogenates", "setting": "[2]", "value": "significant elevation"}, {"measurement": "elevation of AcTub levels in cells", "setting": "[3]", "value": "significant elevation"}, {"measurement": "Pgp transporter inhibition", "setting": "[4]", "value": "inhibitor of the Pgp transporter"}]}, {"compound": "5-(4-Chlorophenyl)-6-methyl-4-(2,4,6-trifluorophenyl)pyridazin-3(2H)-one [Compound 6, reference compound]", "values": [{"measurement": "activity in AcTub assay", "setting": "[1]", "value": "essentially inactive"}, {"measurement": "AcTub fold-change relative to vehicle control", "setting": "[1]; compound at 1 μM", "value": "1.5 ± 0.8^ns fold-change"}]}, {"compound": "(S)-N-(3-(4-(5-Chloro-7-((1,1,1-trifluoropropan-2-yl)amino)[1,2,4]triazolo[1,5-a]pyrimidin-6-yl)-3,5-difluorophenoxy)propyl)pivalamide [Compound 16]", "values": [{"measurement": "AcTub fold-change relative to vehicle control", "setting": "[1]; compound at 1 μM", "value": "2.4 ± 0.9", "unit": "fold-change"}, {"measurement": "AcTub fold-change relative to 0.1 μM 2", "setting": "[1]; compound at 1 μM, relative to positive control 0.1 μM 2", "value": "0.7 ± 0.1", "unit": "fold-change"}, {"measurement": "B/P (brain-to-plasma ratio)", "setting": "[5]", "value": "0.12 ± 0.03"}, {"measurement": "brain concentration", "setting": "[5]", "value": "170 ± 10", "unit": "nM"}, {"measurement": "plasma concentration", "setting": "[5]", "value": "1500 ± 500", "unit": "nM"}]}, {"compound": "CC(=O)O[C@H]1C(=O)[C@@]2(C)[C@H]([C@H](OC(=O)c3ccccc3)[C@]3(O)C[C@H](OC(=O)[C@H](O)[C@@H](NC(=O)c4ccccc4)c4ccccc4)C(C)=C1C3(C)C)[C@]1(OC(C)=O)CO[C@@H]1C[C@@H]2O", "note": "[paclitaxel]", "values": [{"measurement": "effect on neurodegenerative phenotype of tau Tg mice", "setting": "[6]", "value": "improve the neurodegenerative phenotype"}]}, {"compound": "CC(C)Nc1c(-c2c(F)cc(F)cc2F)c(Cl)nc2nccnc12", "note": "[Compound 37, 6-Chloro-N-isopropyl-7-(2,4,6-trifluorophenyl)pyrido[2,3-b]pyrazin-8-amine]", "values": [{"measurement": "activity in AcTub assay", "setting": "[1]", "value": "essentially inactive"}]}, {"compound": "CNCCCOc1cc(F)c(-c2c(Cl)nc3ncnn3c2N[C@@H](C)C(F)(F)F)c(F)c1", "note": "[Compound 2, (S)-5-Chloro-6-(2,6-difluoro-4-(3-(methylamino)propoxy)phenyl)-N-(1,1,1-trifluoropropan-2-yl)[1,2,4]triazolo[1,5-a]pyrimidin-7-amine]", "values": [{"measurement": "increase of cellular AcTub (words, Figure 2)", "setting": "[1]", "value": "significant increase"}, {"measurement": "effect on Pgp function (calcein-AM transport)", "setting": "[7]", "value": "did not interfere appreciably with Pgp function"}, {"measurement": "competition for the taxane/epothilone binding site", "setting": "[8]", "value": "not to compete"}, {"measurement": "effect on vinblastine binding", "setting": "[8]", "value": "did affect vinblastine binding"}, {"measurement": "brain penetration / BBB permeability", "setting": "[9]", "value": "negligible brain penetration"}, {"measurement": "activity against Pgp-expressing cancer cell lines", "setting": "[10]", "value": "active"}, {"measurement": "AcTub staining by immunofluorescence", "setting": "[11]", "value": "large increase in AcTub-positive structures"}]}, {"compound": "C[C@H](Nc1nc(-c2cnccn2)nc(Cl)c1-c1c(F)cc(F)cc1F)C(F)(F)F", "note": "[Compound 20, (S)-6-Chloro-2-(pyrazin-2-yl)-5-(2,4,6-trifluorophenyl)-N-(1,1,1-trifluoropropan-2-yl)pyrimidin-4-amine]", "values": [{"measurement": "increase of cellular AcTub (words, Figure 2)", "setting": "[1]", "value": "large increase"}, {"measurement": "effect on Pgp function (calcein-AM transport)", "setting": "[7]", "value": "did not interfere appreciably with Pgp function"}, {"measurement": "brain penetration / BBB permeability", "setting": "[9]", "value": "can readily partition across the BBB"}, {"measurement": "PD response: AcTub level in brain", "setting": "[12]", "value": "significant PD response"}, {"measurement": "brain and plasma levels after oral dosing", "setting": "[13]", "value": "micromolar levels"}]}, {"compound": "COc1cc2c(c(OC)c1OC)-c1ccc(OC)c(=O)cc1[C@@H](NC(C)=O)CC2", "note": "[colchicine]", "values": [{"measurement": "AcTub staining by immunofluorescence", "setting": "[11]", "value": "significant loss of AcTub staining"}]}, {"compound": "C[C@H](Nc1c(-c2c(F)cc(OCCCN(C)C)cc2F)c(Cl)nc2ncnn12)C(F)(F)F", "note": "[Compound 9, (S)-5-Chloro-6-(4-(3-(dimethylamino)propoxy)-2,6-difluorophenyl)-N-(1,1,1-trifluoropropan-2-yl)[1,2,4]triazolo[1,5-a]pyrimidin-7-amine]", "values": [{"measurement": "increase of cellular AcTub (words, Figure 2)", "setting": "[1]", "value": "large increase"}, {"measurement": "AcTub fold-change relative to vehicle control (numbers in parentheses)", "setting": "[1]; compound at 0.1 μM", "value": "(2.0 ± 1.4) fold-change"}, {"measurement": "effect on Pgp function (calcein-AM transport)", "setting": "[7]", "value": "did not interfere appreciably with Pgp function"}, {"measurement": "half-life", "setting": "[9]; brain", "value": "> 2", "unit": "h"}, {"measurement": "half-life", "setting": "[9]; plasma", "value": "> 2", "unit": "h"}, {"measurement": "brain penetration / BBB permeability", "setting": "[9]", "value": "relatively limited"}, {"measurement": "brain Fu value of 9 relative to 20", "setting": "[14]", "value": "~3", "unit": "fold"}, {"measurement": "PD response: AcTub level in brain", "setting": "[12]", "value": "significant PD response"}, {"measurement": "brain and plasma levels after oral dosing", "setting": "[13]", "value": "micromolar levels"}]}]}
